Experimental data as given in ChEMBL document CHEMBL3745654, “N-Alkylated arylsulfonamides of (aryloxy)ethyl piperidines: 5-HT(7) receptor selectivity versus multireceptor profile” (Bioorg Med Chem, 2016).
Active and inactive are the calls of the source. The calls are words filed in the database; no cut-off is given here.

Columns and labels:
Mus musculus [1] = assay: Antidepressant-like activity in Swiss albino mouse assessed as reduction in immobility time at 0.312 to 1.25 mg/kg, ip dosed 60 mins before test measured after 6 mins by forced swim test; assay type: functional, organism-based
How it was run: (§1)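 Male Swiss albino mice (22–26 g), 7–12 per dose. Compounds dissolved in distilled water and given ip 60 min before test. Each mouse placed for 6 min in a glass cylinder with 10 cm of water at 23–25 °C. Immobility (floating with minimal movement) scored over the last 4 min by a blinded observer. One-way ANOVA with Bonferroni.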

Mus musculus [2] = assay: Toxicity in Swiss albino mouse assessed as effect on spontaneous locomotor activity at 0.312 to 1.25 mg/kg, ip dosed 60 mins before test measured after 2 to 6 mins; assay type: organism-based; conditions: in vivo
Rattus norvegicus = assay: Pro-cognitive effect in ip dosed Sprague-Dawley rat assessed as amelioration of PCP-induced memory deficit dosed 1 hr and 15 mins before familiarization phase by novel object recognition test; assay type: functional; conditions: for minimal effective dose: read-out: MED
How it was run: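 Male Sprague–Dawley rats (~250 g), 7–12 per group, PCP-induced deficit model. Compounds ip 1 h and 15 min before T1. Day 1: 5-min arena habituation. Day 2: two 3-min trials 1 h apart, with two identical objects, then one replaced by a novel object. Exploration and distance video-tracked; discrimination index computed; ANOVA with Newman–Keuls.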

[3] = target: D(3) dopamine receptor (Homo sapiens) (UniProt P35462); assay: […] human dopamine D3 receptor expressed in CHO cells assessed as inhibition of dopamine-induced cAMP level at 1 uM after 30 mins by HTRF method; assay type: cell-based
D(3) dopamine receptor (Homo sapiens), sequence (P35462 whole entry): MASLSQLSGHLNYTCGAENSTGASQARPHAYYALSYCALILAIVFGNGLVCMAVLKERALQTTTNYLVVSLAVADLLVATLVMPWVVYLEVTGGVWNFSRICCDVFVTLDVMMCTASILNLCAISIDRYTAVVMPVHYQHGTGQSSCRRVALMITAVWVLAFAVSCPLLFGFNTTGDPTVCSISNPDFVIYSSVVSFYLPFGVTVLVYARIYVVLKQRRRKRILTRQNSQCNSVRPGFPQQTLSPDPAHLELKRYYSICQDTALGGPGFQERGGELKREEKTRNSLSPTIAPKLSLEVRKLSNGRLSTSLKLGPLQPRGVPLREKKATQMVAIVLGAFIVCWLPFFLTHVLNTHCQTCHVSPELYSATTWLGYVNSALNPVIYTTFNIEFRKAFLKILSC

Mus musculus [4] = assay: Toxicity in Swiss albino mouse assessed as effect on spontaneous locomotor activity at 1.25 to 5 mg/kg, ip dosed 60 mins before test measured after 2 to 6 mins; assay type: organism-based; conditions: in vivo
Mus musculus [5] = assay: Antidepressant-like activity in Swiss albino mouse assessed as reduction in immobility time at 1.25 to 5 mg/kg, ip dosed 60 mins before test measured after 6 mins by forced swim test; assay type: functional, organism-based; how it was run: as §1

Row | SMILES | Activity (Mus musculus [1]) | Activity (Mus musculus [2]) | Activity (Rattus norvegicus) | minimal effective dose (Rattus norvegicus) | inhibition [3] | Activity (Mus musculus [4]) | Activity (Mus musculus [5])
1 | CN(C1CCN(CCOc2ccccc2C(C)(C)C)CC1)S(=O)(=O)c1cnn(C)c1 | Active | Non-toxic | – | – | – | – | –
2 | Cn1cc(S(=O)(=O)N(CC2CC2)C2CCN(CCOc3ccccc3-c3ccccc3)CC2)cn1 | – | – | Dose-dependent effect | 1 mg/kg | > 91% | – | –
3 | CN(C1CCN(CCOc2ccccc2-c2ccccc2)CC1)S(=O)(=O)c1cnn(C)c1 | – | – | – | – | > 91% | Non-toxic | Active
4 | Cn1cc(S(=O)(=O)N(CC2CC2)C2CCN(CCOc3ccccc3C(C)(C)C)CC2)cn1 | – | – | Dose-dependent effect | 1 mg/kg | – | – | –
